Reference: ChEMBL document CHEMBL5104098, “Exploring the structure-activity relationship of benzylidene-2,3-dihydro-1H-inden-1-one compared to benzofuran-3(2H)-one derivatives as inhibitors of tau amyloid fibers” (Eur J Med Chem, 2022)
Active and inactive are the calls of the source. The rule behind the calls is not given here.

Tests used:
[1] = Displacement of ThT from AcPHF6 in pH 7.4 phosphate buffer assessed as reduction in fluorescence intensity relative to control; conditions: dose 10.0 µM
How it was run: (§1)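 Preformed AcPHF6 fibers (1 mM peptide left 24 h in deionised water) added to give 100 μM fibers with 10 μM ThT in 50 mM phosphate buffer pH 7.4, ≤0.5% DMSO; compound 10 μM (1:1 with ThT). Emission spectra recorded shortly after fiber addition, excitation 440 nm; % decrease calculated from emission intensity at 480 nm.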

[2] = Displacement of ThT from AcPHF6 in pH 7.4 phosphate buffer at 1:1 compound:ThT ratio; how it was run: as §1
[3] = Inhibition of synthetic AcPHF6 peptide aggregation in pH 7.4 phosphate buffer assessed as reduction in fluorescence intensity at 10 uM and measured every minute over 2 hrs by ThT fluorescence assay relative to control
How it was run: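 Fluorescence read every minute for 2 h, ex 440/em 480 nm. Intrinsic compound fluorescence corrected with peptide-free blank wells. Hexaplicate; % inhibition versus peptide-only control.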

[4] = Inhibition of synthetic AcPHF6 peptide aggregation in pH 7.4 phosphate buffer assessed as reduction in beta sheet formation at 100 uM incubated for 2 hrs by circular dichroism spectroscopy
How it was run: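 CD samples: 100 μM AcPHF6 in 50 mM phosphate buffer, compound with <0.2% DMSO, 1 mm quartz cell. Spectra taken after 2 h at room temperature, 260–190 nm, 1 nm resolution, 1 s per point, 10 nm bandwidth. Compound level is printed as 10 μM in methods and 100 μM in legend.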

[5] = Inhibition of synthetic AcPHF6 peptide aggregation in pH 7.4 phosphate buffer assessed as reduction in beta sheet fibrillation at 100 uM incubated for 24 hrs by atomic force microscopy analysis
How it was run: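 AFM imaging of samples taken from the CD preparations after 24 h fibrillation at room temperature; 100 μM AcPHF6 alone or with compound at 100 μM.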

| inhibition [1] [%] | inhibition [2] | inhibition [3] [%] | inhibition [4] | inhibition [5] | Compound |
| --- | --- | --- | --- | --- | --- |
| 76 | Active | 72 | – | – | O=C1/C(=C/c2ccc(O)cc2O)Cc2cc(O)cc(O)c21 |
| 42 | Active | 71 | Active | Active | O=C1/C(=C/c2cc(O)c(O)c(O)c2)Cc2ccccc21 |
| 94 | Active | 99 | – | – | O=C1/C(=C/c2cc(O)c(O)c(O)c2)Oc2cc(O)cc(O)c21 |
| 89 | Active | 94 | – | – | O=C1/C(=C/c2ccc(O)cc2O)Oc2cc(O)cc(O)c21 |
| 70 | Active | 68 | – | – | O=C1/C(=C/c2cc(O)c(O)c(O)c2)Oc2ccccc21 |
| 45 | Active | 69 | – | – | COc1cccc(/C=C2\Oc3c(OC)cccc3C2=O)c1 |
| 78 | Active | 83 | Active | – | O=C1/C(=C/c2cc(O)c(O)c(O)c2)Cc2c(O)cccc21 |
| 85 | Active | 93 | – | – | O=C1/C(=C/c2ccc(O)c(O)c2)Oc2cc(O)cc(O)c21 |
| 88 | Active | 91 | – | – | O=C1/C(=C/c2cc(O)c(O)c(O)c2)Oc2c(O)cccc21 |
| 65 | Active | 78 | – | – | O=C1/C(=C/c2ccc(O)c(O)c2)Cc2cc(O)cc(O)c21 |
| 90 | Active | 87 | Active | – | O=C1/C(=C/c2cc(O)c(O)c(O)c2)Cc2cc(O)cc(O)c21 |
